# Results from PMC4711262 (Journal of thrombosis and haemostasis : JTH, 2011).
# Residues, ends and D or L forms follow the SMILES beside them. *: point of attachment. AMC = Cc1cc(=O)oc2cc(N*)ccc12; Cbz = O=C(OCc1ccccc1)*
# Tests used:
# [1] = molecular target: T1, POP (Homo sapiens, UniProt P48147); settings: cited from earlier work
# T1 sequence (P48147 1-710): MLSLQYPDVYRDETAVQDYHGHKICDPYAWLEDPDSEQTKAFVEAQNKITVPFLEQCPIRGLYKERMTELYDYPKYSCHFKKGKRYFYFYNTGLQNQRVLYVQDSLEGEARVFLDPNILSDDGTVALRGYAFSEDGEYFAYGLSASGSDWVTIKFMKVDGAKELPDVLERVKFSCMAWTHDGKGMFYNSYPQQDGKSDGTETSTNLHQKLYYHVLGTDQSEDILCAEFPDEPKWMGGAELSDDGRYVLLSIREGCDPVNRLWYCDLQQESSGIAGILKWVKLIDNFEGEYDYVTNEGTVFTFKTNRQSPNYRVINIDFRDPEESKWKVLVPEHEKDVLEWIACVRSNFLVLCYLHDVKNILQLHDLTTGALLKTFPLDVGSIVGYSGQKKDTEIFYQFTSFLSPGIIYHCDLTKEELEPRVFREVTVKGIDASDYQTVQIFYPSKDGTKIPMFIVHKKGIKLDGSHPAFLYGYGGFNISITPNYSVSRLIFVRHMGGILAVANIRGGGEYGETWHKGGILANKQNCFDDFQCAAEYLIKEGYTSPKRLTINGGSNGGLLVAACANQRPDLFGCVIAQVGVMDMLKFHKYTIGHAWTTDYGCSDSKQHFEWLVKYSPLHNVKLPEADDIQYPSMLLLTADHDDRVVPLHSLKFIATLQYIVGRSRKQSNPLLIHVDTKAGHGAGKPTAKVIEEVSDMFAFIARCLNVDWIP
# [2] = molecular target: T2, APCE/FAP (Homo sapiens, UniProt Q12884); test: Enzyme assay with fluorogenic substrate, APCE/FAP; format: biochemical; settings: 10 μM inhibitor
# T2 sequence (Q12884 24-760 limits assumed): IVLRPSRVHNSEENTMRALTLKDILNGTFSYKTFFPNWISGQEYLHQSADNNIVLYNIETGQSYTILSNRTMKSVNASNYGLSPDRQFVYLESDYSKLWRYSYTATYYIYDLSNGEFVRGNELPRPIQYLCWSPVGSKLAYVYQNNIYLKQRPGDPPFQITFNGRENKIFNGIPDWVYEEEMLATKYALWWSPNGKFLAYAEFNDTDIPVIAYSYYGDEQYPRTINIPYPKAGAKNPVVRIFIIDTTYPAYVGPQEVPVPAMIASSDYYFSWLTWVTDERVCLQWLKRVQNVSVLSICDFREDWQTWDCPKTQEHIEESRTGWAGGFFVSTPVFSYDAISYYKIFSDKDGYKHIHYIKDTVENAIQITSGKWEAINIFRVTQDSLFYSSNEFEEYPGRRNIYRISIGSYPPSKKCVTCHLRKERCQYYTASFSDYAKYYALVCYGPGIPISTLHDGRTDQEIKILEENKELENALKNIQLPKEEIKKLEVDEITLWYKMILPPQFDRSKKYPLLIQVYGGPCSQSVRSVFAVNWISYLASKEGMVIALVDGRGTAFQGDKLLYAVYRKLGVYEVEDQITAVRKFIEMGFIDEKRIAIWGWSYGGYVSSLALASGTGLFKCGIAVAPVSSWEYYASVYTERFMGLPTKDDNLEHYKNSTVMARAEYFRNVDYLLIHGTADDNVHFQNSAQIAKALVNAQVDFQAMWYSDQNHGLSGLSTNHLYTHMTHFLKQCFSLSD
# [3] = tested on: APCE and POP; format: biochemical, human; settings: non-POP-supplemented plasma; 10 μM inhibitor; 100 μM substrate
# Outline: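 Pooled plasma from four donors, with or without 0.05 μg added POP, was assayed with 10 μM inhibitor or no inhibitor. Cleavage was compared with uninhibited plasma. Values are mean ± SD of three experiments.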
# [4] = molecular target: T3, DPPIV (Homo sapiens, UniProt P27487); test: Enzyme assay with fluorogenic substrate, DPPIV; format: biochemical
# [5] = molecular target: T1, POP; test: Enzyme assay with fluorogenic substrate, POP; format: biochemical; settings: 100 nM inhibitor; in buffer
# [6] = pH 7.8; cited from earlier work
# [7] = molecular target: T3, DPPIV; settings: cited from earlier work
# T3 sequence (P27487 whole entry, species assumed): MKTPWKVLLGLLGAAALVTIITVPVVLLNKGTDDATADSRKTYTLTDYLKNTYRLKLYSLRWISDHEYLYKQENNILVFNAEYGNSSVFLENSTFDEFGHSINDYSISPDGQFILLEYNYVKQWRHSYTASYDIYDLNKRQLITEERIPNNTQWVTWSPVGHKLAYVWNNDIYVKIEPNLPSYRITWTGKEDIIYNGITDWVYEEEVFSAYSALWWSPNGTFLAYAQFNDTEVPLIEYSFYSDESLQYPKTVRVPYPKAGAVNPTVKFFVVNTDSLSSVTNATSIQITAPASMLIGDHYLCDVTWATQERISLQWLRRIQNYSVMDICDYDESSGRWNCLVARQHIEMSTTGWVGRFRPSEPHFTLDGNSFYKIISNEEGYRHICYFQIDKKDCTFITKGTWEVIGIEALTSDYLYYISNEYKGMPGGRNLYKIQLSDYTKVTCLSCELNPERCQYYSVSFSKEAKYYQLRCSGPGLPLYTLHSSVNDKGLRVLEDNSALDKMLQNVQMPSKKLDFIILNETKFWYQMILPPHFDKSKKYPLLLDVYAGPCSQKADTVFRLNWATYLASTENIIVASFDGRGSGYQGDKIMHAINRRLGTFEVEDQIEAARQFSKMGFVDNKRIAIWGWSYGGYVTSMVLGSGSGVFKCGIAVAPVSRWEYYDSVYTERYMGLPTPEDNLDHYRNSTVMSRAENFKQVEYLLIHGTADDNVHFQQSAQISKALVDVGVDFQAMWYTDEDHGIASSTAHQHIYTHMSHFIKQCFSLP
molecule,measurement,setting,value
Cc1cc(=O)oc2cc(NC(=O)[C@@H]3CCCN3C(=O)CN)ccc12 [GP-AMC] (H-Gly-Pro-{AMC}),cleavage by POP,[1],not cleaved
acetyl-KLR-L-boroPro,inhibitory activity towards APCE/FAP,[2],no inhibitory activity
same,inhibition of MEPLGRQLTSGP-AMC cleavage in plasma,[3],not inhibited
same,inhibitory activity towards DPPIV,[4]; 10 μM inhibitor,no inhibitory activity
same,inhibition of POP,[5],total inhibition
CC(C)[C@H](N)C(=O)N1CCC[C@H]1B(O)O [Val-boroPro],stability of inhibitory activity in aqueous media,[6],rapidly loses inhibitory activity
"Cc1cc(=O)oc2cc(NC(=O)[C@@H]3CCCN3C(=O)CNC(=O)OCc3ccccc3)ccc12 [Z-GP-AMC, benzyloxycarbonyl (Z)-GP-AMC] (Cbz-Gly-Pro-{AMC})",cleavage by DPPIV,[7],not cleaved
"CC(=O)N[C@@H](CCCNC(=N)N)C(=O)NCC(=O)NCC(=O)N1CCC[C@H]1B(O)O [Inhibitor no. 2, Ac-Arg-Gly-Gly-L-boroPro]",DPPIV selectivity,[4]; Ki(app) (DPPIV)/Ki(app) (APCE/FAP),19
